TRAIL sens C8 – viability loss with TRAIL in NB7+C8 cells, primary screen, TRAIL sensitizer project, cell-based, ATPlite luminescence; inhibition (viability loss, TRAIL sensitization), % at 10 µM; hit rate 1% among 360,000;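 active = compounds causing at least 50% loss of cell viability in the single-dose screen, relative to plate controls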
FLuc inh counter – firefly luciferase enzyme inhibitors, primary screen, artefact control for luciferase-based inhibitor screens, biochemical, luminescence, ATPLite | Luciferin 4-monooxygenase (Photinus pyralis), P08659 | 10 min | inhibition, % at 10 µM | hit rate 1.5% among 200,000;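 active = inhibition above about 50% when tested at 10 µM, limit read from the data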
Target sequence (P08659 whole entry, looked up): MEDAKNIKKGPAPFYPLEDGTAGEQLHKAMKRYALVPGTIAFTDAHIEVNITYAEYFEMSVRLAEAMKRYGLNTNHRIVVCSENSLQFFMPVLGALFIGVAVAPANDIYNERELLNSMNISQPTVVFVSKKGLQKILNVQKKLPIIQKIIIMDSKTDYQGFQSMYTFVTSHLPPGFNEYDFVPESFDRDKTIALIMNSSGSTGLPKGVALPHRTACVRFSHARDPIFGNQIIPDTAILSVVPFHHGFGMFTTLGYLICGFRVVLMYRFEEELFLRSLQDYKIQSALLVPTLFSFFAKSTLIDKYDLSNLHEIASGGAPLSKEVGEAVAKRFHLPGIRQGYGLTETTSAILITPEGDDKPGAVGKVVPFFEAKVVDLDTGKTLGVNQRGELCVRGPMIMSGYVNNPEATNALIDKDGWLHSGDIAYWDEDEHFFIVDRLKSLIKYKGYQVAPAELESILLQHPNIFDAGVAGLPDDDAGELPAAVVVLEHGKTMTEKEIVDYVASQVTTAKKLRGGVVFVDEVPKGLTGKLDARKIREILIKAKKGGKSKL
HSP90 inh – HSP90 inhibitors, primary screen, cell lysate, luminescence; Rabbit reticulocyte lysate, luciferase refolding luminescence, 3 h; hit rate 0.91% among 290,000; Heat shock protein HSP 90 (rabbit reticulocyte lysate; luciferase refolding); inhibition, % at 5.6 µM;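 active = inhibition above the screen-wide mean plus 3 SD, computed separately per campaign, cut at about 16% in these data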;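 also: inhibitors lower the luminescence because luciferase stays unfolded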
FLuc stim CS – FLuc activators, initial screening, artefact control for FLuc-dependent activation tests, biochemical, ATPlite luminescence | 200,000 tested, under 10 active | ATPlite luciferase biochemical, 10 min; 0 = ATP-free wells, 1 = DMSO control | activation factor at 10 µM | AID 1027, 2008 | Luciferin 4-monooxygenase (Photinus pyralis), P08659;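 active = luciferase activation factor, scaled between plate controls, of at least 2 with compound at 10 µM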
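System: cell-free luciferase reagent; medium: PBS as buffer for the ATP substrate; doses: test compounds dosed from 2 mM stocks in 100% DMSO; incubation: 10 min, room temperature; measured by: luminescence from luciferase reaction; read-out: luciferase activation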
PPC-1+TRAIL kill – compounds killing PPC-1 cancer cells with TRAIL present, primary screen, TRAIL potentiator project, ATPLite luminescence, uHTS; PPC-1 cells + TRAIL, ATPLite viability luminescence; cell killing (% activity), % at 4 µM or 5 µM; hit rate 0.41% among 220,000;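 active = cell killing above 50% in the first pass at 4 µM, then a duplicate retest at 5 µM averaging 50% or more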
A number is an active result; - = inactive; . = no result shown. Compounds with a hit are over-represented: about 2% of the library has one in this group of screens.

SMILES | TRAIL sens C8 | FLuc inh counter | HSP90 inh | FLuc stim CS | PPC-1+TRAIL kill
Cc1ccc(Sc2ccc(C(=O)N3CCOCC3)cc2[N+](=O)[O-])cc1 | - | . | - | . | .
Cc1nn(Cc2c(Cl)cccc2Cl)c(C)c1NC(=O)c1cn(-c2ccccc2)nc1-c1ccccc1 | 76 | - | - | - | -
Cc1nc2ccc(-c3nc4ccc(N)cc4[nH]3)cc2[nH]1 | - | 78 | - | - | -
Cc1ccc(C)c(NC(=O)Cn2cnc3c(oc4ccccc43)c2=O)c1 | - | - | - | - | -
Cc1cccc(COC[C@H](Cc2ccccc2)N2CCN(C(=O)c3ccc(Cl)c(Cl)c3)CCC2=O)c1 | - | . | . | . | .
Cc1ccc(Cl)cc1N1CCN(C(=O)c2noc(C(C)C)c2[N+](=O)[O-])CC1 | 95 | . | - | . | .
CCOC(=O)N1CCN(c2ccc(N3C(=O)CCCC3=O)cc2[N+](=O)[O-])CC1 | - | - | - | - | -
O=c1cc(-c2ccc(Cl)c(Cl)c2)[nH][nH]1 | - | - | - | - | -
COc1ccc2c(c1)CC/C(=C\Nc1ccc3c(c1)OCO3)C2=O | 52 | 68 | - | - | -
CCOc1ccc(C(=O)Nc2cc(C)c3c(=O)oc4ccccc4c3n2)cc1 | 56 | - | - | - | -
COc1ccccc1C(=O)NNC(=O)c1cccc(F)c1 | - | - | - | - | -
N#Cc1ccc(C(=O)CN2CCN(c3ccccc3)CC2)cc1 | - | . | - | . | .
O=C(Nc1nnc(SCC(=O)N2CCCc3ccccc32)s1)c1ccccc1 | 75 | 92 | - | - | 75
Nc1nc(-c2ccc3c(c2)CCCC3)cs1 | - | 58.2 | - | - | -
O=C(/C=C/c1c[nH]c2ccccc12)c1cccc2ccccc12 | - | - | - | - | -
CC(O)(c1ccc(F)c(F)c1)c1nc(-c2ccc3ccccc3c2)cs1 (stereo not drawn) | - | . | . | . | .
Cc1ccc2nc(NC(=O)c3ccccc3F)sc2c1 | 58.5 | . | - | . | .
CCN1/C(=C/C=C/c2sc3ccccc3[n+]2CC)Sc2ccccc21 | 71 | . | . | . | .
CC(C)n1cc(C(=O)N2CCCC(N3CCN(c4cccc(Cl)c4)CC3)C2)cn1 (stereo not drawn) | - | . | - | . | .
Cc1ccc(C(=O)Nc2nnc(C)s2)cc1 | - | 58.5 | - | - | -
CC1CCN(S(=O)(=O)c2ccc3c(c2)C(=NO)c2cc(S(=O)(=O)N4CCC(C)CC4)ccc2-3)CC1 | 95.3 | - | - | - | 97.0
Oc1ccc(Cl)cc1N=Cc1sc2ccccc2c1Cl | - | - | 63.7 | - | .
Cc1cccc(N2CCN(S(=O)(=O)c3ccc4c(c3)NC(=O)C(C)S4)CC2)c1C (stereo not drawn) | 54.0 | . | - | . | .
CCN(CC)c1ccc(C(=O)OCc2cc(=O)oc3cc(O)ccc23)cc1 | 50 | - | - | - | -
CCCCC(=O)NC(c1ccccc1)c1ccc2cccnc2c1O (stereo not drawn) | - | . | - | . | .
SMILES | TRAIL sens C8 | FLuc inh counter | HSP90 inh | FLuc stim CS | PPC-1+TRAIL kill
Cc1oc2cc3c(C(=O)N4CCN(c5ccccc5)CC4)c(C)oc3cc2c1C(=O)N1CCN(c2ccccc2)CC1 | . | . | - | . | .
O=C(Nc1ccc(NC(=O)c2cccc([N+](=O)[O-])c2)cc1)c1cccc([N+](=O)[O-])c1 | - | . | - | . | .
CCN(CC)C(=O)C1CCCN(C(=O)c2ccc3nc(-c4cccc(OC)c4)oc3c2)C1 (stereo not drawn) | - | . | . | . | .
CCN(CC)S(=O)(=O)c1ccc2[nH]c(=O)cc(C(=O)Nc3cccc(C(C)=O)c3)c2c1 | - | - | - | - | -
COc1ccc2ncc(OC(C)=O)cc2c1 | - | - | - | - | -
C=CCN=C1NN=C(c2cc(C)n(CC=C)c2C)CS1 | 52 | 92 | - | - | -
COc1ccc2c(c1)CC/C2=N\OC(=O)c1ccccc1OC | - | 72 | - | - | -
CC(C)NC(=O)C1(C)CN(S(C)(=O)=O)CC(=O)N1Cc1cccc(C(F)(F)F)c1 (stereo not drawn) | - | . | . | . | .
Cc1cccc(NC(=S)NC(=O)c2ccc(-c3ccccc3)cc2)n1 | 59.4 | . | - | . | .
CCCCNC(=O)C1(NC(=O)Nc2ccc(C)cc2)CCCCC1 | - | - | - | - | -
CC1CCC(C(C)C)C(OC(=O)Cn2c(-c3ccc(Cl)cc3)[n+](C)c3ccccc32)C1 (stereo not drawn) | 51 | . | - | . | -

Screens: PubChem, several laboratories
